Assay outcomes: PubChem, several laboratories
KCNQ1 inh: inhibitors of human KCNQ1 potassium channel; P51787; CHO-K1 KCNQ1, FluxOR thallium flux fluorescence; stronger effect = higher value; B-score at 10 µM; 310,000 tested, 1.3% active; AID 2642;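 active means compounds whose thallium flux B-score, printed positive for inhibition, exceeds three library SD while starting fluorescence stays within three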;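 further: channel opened by potassium depolarization with thallium stimulus after 20 min compound exposure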
Target sequence (P51787 whole entry, looked up): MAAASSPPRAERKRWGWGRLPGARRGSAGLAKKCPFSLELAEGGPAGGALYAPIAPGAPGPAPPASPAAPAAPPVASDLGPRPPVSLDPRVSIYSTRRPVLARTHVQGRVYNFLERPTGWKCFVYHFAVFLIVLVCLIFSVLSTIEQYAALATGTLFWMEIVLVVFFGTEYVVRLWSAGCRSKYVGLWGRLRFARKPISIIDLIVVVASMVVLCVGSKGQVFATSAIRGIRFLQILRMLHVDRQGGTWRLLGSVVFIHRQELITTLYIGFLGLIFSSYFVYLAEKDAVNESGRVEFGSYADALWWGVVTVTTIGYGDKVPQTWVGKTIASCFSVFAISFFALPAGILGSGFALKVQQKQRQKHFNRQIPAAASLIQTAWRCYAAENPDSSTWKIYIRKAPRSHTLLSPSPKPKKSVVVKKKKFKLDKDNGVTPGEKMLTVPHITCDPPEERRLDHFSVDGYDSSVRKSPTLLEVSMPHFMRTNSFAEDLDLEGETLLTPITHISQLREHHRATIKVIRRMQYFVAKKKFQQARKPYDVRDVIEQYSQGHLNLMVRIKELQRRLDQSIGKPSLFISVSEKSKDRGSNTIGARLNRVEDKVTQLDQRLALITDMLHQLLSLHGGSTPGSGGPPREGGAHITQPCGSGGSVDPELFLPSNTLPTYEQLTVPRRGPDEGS
KCNQ1 pot: potentiators or activators of human KCNQ1 potassium channel; P51787; CHO-K1 KCNQ1, thallium flux FluxOR fluorescence; stronger effect = higher value; B-score at 10 µM; 310,000 tested, 0.35% active;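 active means fluorescence ratio B-score, a plate-corrected score, at least three library SD, with initial intensity B-score within 5 SD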
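Assay system: CHO-K1 cells stably expressing KCNQ1. Medium: assay buffer for compound exposure, DMSO matched across wells. Timing: 37 °C overnight plating, 90-min dark dye load, 20-min compound pretreatment. Signal: kinetic FluxOR fluorescence, 10 s baseline plus 110 s post-stimulus.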
KCNK3 inh: human KCNK3 channel inhibition, primary screen | CHO-KCNK3 thallium flux, FluxOR fluorescence; stronger effect = lower value | B-score at 10 µM | 340,000 tested, 0.84% active;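 active means B-score under library mean minus 4 SD, starting fluorescence ratio at most library mean plus 5 SD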;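 further: more negative B-score means stronger inhibition of thallium flux through KCNK3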
KCNK9 inh: blocks the human KCNK9 two-pore domain potassium channel. Q9NPC2. HEK293 KCNK9, FluxOR thallium flux fluorescence; stronger effect = lower value. B-score at 10 µM. 310,000 tested, 1.2% active. AID 488922;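 active means ratio B-score over 3 SD below the library mean, with starting fluorescence within 5 SD of its mean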;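 further: negative B-score means less thallium flux so channel inhibition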
hERG rescue: hERG (human) protection from proarrhythmic block; CHO-hERG, FluxOR thallium flux, dofetilide IC70 present; activation (rescue from dofetilide block), less the hit threshold, % at 10 µM; 310,000 tested, 0.51% active; AID 1511; Q12809;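 active means activation above the mean of controls blocked by dofetilide plus 5 SD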;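 further: thallium influx through hERG after potassium depolarization seen as dye fluorescence rise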
Cl transport mod: KCC2 (human) Cl- transport modulation. Q9H2X9. KCC2 cells, thallium flux FluoZin-2 fluorescence. B-score of Tl+ flux slope (higher = more flux/activation; lower = inhibition) at 10 µM. 190,000 tested, 2.2% active;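 active means thallium flux slope and its plate-corrected score both differing from the plate sample mean at a set confidence after two filtering rounds, in either direction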;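 further: slope of fluorescence scaled to starting intensity during 10 to 20 s after thallium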
KCNQ1 inh valid: confirmation of human KCNQ1 potassium channel inhibitors; shares compounds with KCNQ1 inh; KCNQ1 cell line, FluxOR thallium flux fluorescence; inhibition, % at 10 µM; 1,600 tested, 93% active; AID 588353;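 active means primary screen active, with duplicate mean exceeding buffer control mean plus 3 SD of buffer wells, cut at about 28% in these data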
CHO Tl flux: activity in parental CHO cells lacking KCNQ1 | shares compounds with KCNQ1 inh | parental CHO-K1, FluxOR thallium flux fluorescence ratio; stronger effect = lower value; zero means no signal rise above baseline | 1,600 tested, 21% active | fluorescence ratio (Tl flux) at 10 µM | AID 588366;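 active means mean of duplicate thallium-flux fluorescence ratios in parental host cells more than 5 SD below the buffer control mean, cut at about 0.38 in these data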;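 further: ratio is peak minus minimum fluorescence divided by baseline fluorescence; actives read low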
KCNQ1 ephys val: blocks human KCNQ1 current in automated patch clamp | shares compounds with KCNQ1 inh | KCNQ1-CHO cells | calls only at 10 µM | 490 tested, 20% active | AID 624120;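 active means KCNQ1 current drop exceeding 3 SD of negative control wells, seen in both duplicate runs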;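 further: steady state current during a 2 s step from -80 to +40 mV; negative values mean current inhibition and positive values mean potentiation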
KCNQ2 spec: rat KCNQ2 inhibition in KCNQ1 inhibitor specificity screen; shares compounds with KCNQ1 inh; 1,600 tested, 71% active; KCNQ2 cells, FluxOR thallium flux fluorescence; inhibition, % at 10 µM;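 active means mean percent inhibition of the KCNQ2 thallium signal more than 5 SD above the buffer-only control wells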;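 further: KCNQ2 expressed in CHO cells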
KCNQ1-KCNE1 inh: human KCNQ1/KCNE1 inhibition in KCNQ1 specificity screen | shares compounds with KCNQ1 inh | KCNQ1/KCNE1 cells, FluxOR thallium flux fluorescence | inhibition, % at 10 µM | 1,600 tested, 77% active;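 active means mean percent inhibition of duplicate wells above the buffer-only control mean plus 3 SD of those controls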
Large screens that a line does not name were inactive (follow-up assays come after a bar, where shown). This is a sample that favours compounds with a hit; in the whole collection about 4.1% have one here.

Cn1nccc1C(=O)NC1CCCc2c1cnn2-c1ccc(C(C)(C)C)cc1 (configuration not stated)	KCNQ1 inh 9 (no result: Cl transport mod) | KCNQ1 inh valid 94.5 | CHO Tl flux inactive | KCNQ1 ephys val inactive | KCNQ2 spec 92.7% | KCNQ1-KCNE1 inh 43.0%
Cc1ccc(S(=O)(=O)c2ccc([N+](=O)[O-])o2)cc1	none (no result: KCNQ1 inh, KCNQ1 pot, KCNK9 inh, hERG rescue, Cl transport mod)
CCc1ccccc1N1CCN(S(=O)(=O)c2ccc(F)c(C)c2)CC1	KCNQ1 inh 7 | KCNQ1 inh valid 91 | CHO Tl flux inactive | KCNQ1 ephys val inactive | KCNQ2 spec 80% | KCNQ1-KCNE1 inh 91%
CC(C)NCC(=O)Nc1c2c(nc3ccccc13)CCC2	none (no result: Cl transport mod)
CC(c1ccccc1)N1C(=O)c2ccc(C(=O)Nc3ccc(Br)cc3C(=O)O)cc2C1=O (configuration not stated)	KCNQ1 inh 12 (no result: Cl transport mod) | KCNQ1 inh valid 108 | CHO Tl flux inactive | KCNQ1 ephys val inactive | KCNQ2 spec inactive | KCNQ1-KCNE1 inh 132%
CNCC(=O)N1CCN(c2ncc(C(F)(F)F)cc2Cl)CC1	none
CC(CCC(=O)O)C1CC[C@@]2(C)C3C(=O)CC4C(C)(C)C(O)CC[C@]4(C)C3C(=O)C[C@]12C (some centres not stated)	none
CCC(C(=O)OCC(=O)Nc1cc(Cl)cc(Cl)c1)c1ccccc1 (configuration not stated)	KCNQ1 inh 11 (no result: Cl transport mod) | KCNQ1 inh valid 114 | CHO Tl flux 0.34 | KCNQ2 spec 114% | KCNQ1-KCNE1 inh 52%
Cc1ccc(/C=N/n2c(-c3cccnc3)n[nH]c2=S)o1	none
O=C(COc1ccccc1)NC(NC(=S)Nc1ccccc1O)C(Cl)(Cl)Cl (configuration not stated)	KCNQ1 inh 9 (no result: Cl transport mod) | KCNQ1 inh valid 78 | CHO Tl flux inactive | KCNQ2 spec 92% | KCNQ1-KCNE1 inh 53%
Cc1cccc(C)c1OCc1cc(C(=O)N2CCC(C3CCCCC3)C2)no1 (configuration not stated)	KCNQ1 inh 7 (no result: Cl transport mod) | KCNQ1 inh valid 69 | CHO Tl flux inactive | KCNQ2 spec inactive | KCNQ1-KCNE1 inh 110%
Cc1ccc(N2C(=O)c3ccccc3C2C(=O)c2ccc(C)c(C)c2O)cc1 (configuration not stated)	KCNQ1 inh 7 (no result: Cl transport mod) | KCNQ1 inh valid 90 | CHO Tl flux 0.37 | KCNQ2 spec 103% | KCNQ1-KCNE1 inh 74%
CSc1ccc(-c2cccc([N+](=O)[O-])c2)nn1	none
O=c1cc(-c2ccccc2Cl)oc2ccc([N+](=O)[O-])c(O)c12	none
N#Cc1cc([N+](=O)[O-])ccc1NC(=O)COC(=O)C1CCC(=O)N1 (configuration not stated)	none (no result: KCNQ1 inh, KCNQ1 pot, KCNK9 inh, hERG rescue, Cl transport mod)
O=C(NC1CCCCC1)C(c1ccco1)N(C(=O)C(F)(F)F)C1CC1 (configuration not stated)	KCNQ1 inh 6 | KCNQ1 inh valid 74 | CHO Tl flux inactive | KCNQ2 spec inactive | KCNQ1-KCNE1 inh 100%
Cc1cc2nc3c(=O)[nH]c(=S)[nH]c3nc2cc1NC(=O)C(F)(F)F	KCNQ1 inh 11, KCNK9 inh -7.24 (no result: Cl transport mod) | KCNQ1 inh valid 65.5 | CHO Tl flux 0.326 | KCNQ2 spec inactive | KCNQ1-KCNE1 inh 151.0%
O=C(O)c1cc2c(ccc3ccccc32)o1	none
Cc1ccccc1CSc1ccc(-c2ccc3c(c2)OCO3)nn1	KCNQ1 inh 7 | KCNQ1 inh valid 131.5 | CHO Tl flux 0.359 | KCNQ2 spec 106.0% | KCNQ1-KCNE1 inh 156.0%
Cc1ccc(S(=O)(=O)N2CCCc3cc(NC(=O)c4c(F)cccc4F)ccc32)cc1	KCNQ1 inh 7 (no result: Cl transport mod) | KCNQ1 inh valid 66.5 | CHO Tl flux inactive | KCNQ2 spec 85.3% | KCNQ1-KCNE1 inh 100.5%
CC1CCN(C(=O)Cn2c3ccc(F)cc3c3nc4n(c(=O)c32)CCCS4)CC1	none (no result: Cl transport mod)
O=C(C=Cc1ccccc1)CC(c1ccccc1)N1CCOCC1 (configuration not stated)	none (no result: KCNQ1 inh, KCNQ1 pot, KCNK9 inh, hERG rescue, Cl transport mod)
O=C(NC(=S)N1CCCCC1)c1cccs1	none
Cc1ccc(S(=O)(=O)c2cc3c(=O)n4ccccc4nc3n(CCc3ccccc3)c2=N)cc1	KCNQ1 inh 6 (no result: Cl transport mod) | KCNQ1 inh valid 100 | CHO Tl flux 0.36 | KCNQ2 spec 118% | KCNQ1-KCNE1 inh 140%
O=C1CSc2ccc(C(=O)Nc3cccc(S(=O)(=O)Nc4ccc(Br)cc4)c3)cc2N1	KCNQ1 inh 10 | KCNQ1 inh valid 138 | CHO Tl flux 0.33 | KCNQ2 spec 101% | KCNQ1-KCNE1 inh 188%
COc1ccccc1NC(=O)CSc1nc2ccccc2nc1N1CC(C)OC(C)C1 (configuration not stated)	KCNQ1 inh 8 (no result: Cl transport mod) | KCNQ1 inh valid 85.5 | CHO Tl flux inactive | KCNQ2 spec 105.7% | KCNQ1-KCNE1 inh 118.5%
Cc1cccc(C)c1OCc1cc(C(=O)N2CCC(c3ccccc3)CC2)no1	KCNQ1 inh 9 (no result: Cl transport mod) | KCNQ1 inh valid 119 | CHO Tl flux inactive | KCNQ1 ephys val inactive | KCNQ2 spec 110% | KCNQ1-KCNE1 inh 168%
Fc1ccccc1CN1CCCN(C(=S)Nc2cccc(Cl)c2)C1	KCNQ1 inh 7 | KCNQ1 inh valid 47 | CHO Tl flux inactive | KCNQ2 spec 73% | KCNQ1-KCNE1 inh inactive
Cc1cc(Cl)c(C(=O)Nc2cccc(C(F)(F)F)c2)c(C)n1	none (no result: Cl transport mod)
COc1ccc(C(=O)C2CCCN(Cc3cccn3-c3ccccn3)C2)c(OC)c1 (configuration not stated)	KCNQ1 inh 6 | KCNQ1 inh valid inactive | CHO Tl flux inactive | KCNQ2 spec 60% | KCNQ1-KCNE1 inh inactive
C(=C\c1ccccc1)/CN1CCN(c2ncnc3c2oc2ccccc23)CC1	KCNQ1 inh 7, KCNK3 inh -13 (no result: Cl transport mod) | KCNQ1 inh valid 150 | CHO Tl flux 0.31 | KCNQ2 spec 135% | KCNQ1-KCNE1 inh 178%
CCOCc1c(C(=O)Nc2ccccc2N2CCN(C)CC2)oc2ccccc12	none (no result: KCNQ1 inh, KCNQ1 pot, KCNK9 inh, hERG rescue, Cl transport mod)
COc1ccccc1NC(C#N)c1ccccc1OCc1ccccc1 (configuration not stated)	KCNQ1 inh 7 | KCNQ1 inh valid 99.5 | CHO Tl flux inactive | KCNQ1 ephys val inactive | KCNQ2 spec 96.3% | KCNQ1-KCNE1 inh 135.0%
O=C(NC1CCCCC1)N1CCSC1=Nc1ccccc1	KCNQ1 inh 10 | KCNQ1 inh valid 103 | CHO Tl flux inactive | KCNQ1 ephys val inactive | KCNQ2 spec 110% | KCNQ1-KCNE1 inh 111%
